Sampled rows, rich in hits. Any-hit rate of the full collection: about 2.1%.
RBBP9 inhibitor: human RBBP9 inhibitors, primary screen, biochemical, fluorescence polarization, FP-Rh probe, HTS | inhibition, % at 7.94 µM | AID 1515, 2009 | recombinant RBBP9 | Serine hydrolase RBBP9 (Homo sapiens), O75884 | 220,000 tested, 0.2% active;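 active = inhibition above the campaign mean of all tested compounds plus 3 SD, cut at about 14% in these data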;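 note: plate controls were DMSO wells with RBBP9 for no effect and wells lacking RBBP9 protein for full effect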
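System: RBBP9 protein / Buffer or medium: Tris/NaCl buffer pH 8.0 with 0.1% Pluronic / Probe or stimulus: Serine-hydrolase probe FP-Rh, 375 nM pre-mixing / Dosing: 7.94 µM single dose, 0.794% DMSO / Times: enzyme-compound preincubation 30 min, then probe labeling 45 min, 25 °C / Technique: fluorescence polarization (mP), excitation 525 nm, emission 598 nm / Replication: singlicate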
Arbovirus inh: antivirals against arbovirus infection, primary screen, cell-based, full library, 10K replicate subset; arbovirus infection cell-based antiviral screen; inhibition, % at 10 µM; 200,000 tested, 0.37% active; in the data active = inhibition above about 30%
Insulin prom inh: inhibitors of insulin promoter-driven GFP, primary screen, imaging, TRM-6 cells, eGFP reporter, cell count; reporter expression induced with tamoxifen; inhibition, % at 2 µM; 130,000 tested, 0.9% active;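 active = inhibition above the mean plus 3 SD, with well images judged a real hit on visual review, cut at about 60% in these data, passing the limit was not always enough; inconclusive = inhibition over the cutoff but images rejected on review; inactive = inhibition not above the cutoff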
Autophagy HCS: autophagy modulators in MEF cells, primary screen, imaging, high-content, MEF GFP-LC3; MEF GFP-LC3 puncta imaging; test concentration mostly 10 µM; calls only at 10 µM (by protocol); 190,000 tested, 0.98% active;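 active = percentage of spot-positive cells more than 3 SD above its plate mean, without a fluorescence outlier flag or 80% toxicity; inconclusive = no clear call, values can overlap the other calls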;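 note: spot-positive cell cutoff set from DMSO-treated cells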
PKD1 inh: inhibitors of human PKD1 kinase, biochemical, fluorescence polarization. Serine/threonine-protein kinase D1 (Homo sapiens), Q15139. PKD1 kinase fluorescence polarization assay. inhibition, % (concentration not given with the values). 200,000 tested, 0.056% active. AID 797, 2007; in the data active = inhibition above about 50%
Target sequence (Q15139 whole entry, looked up): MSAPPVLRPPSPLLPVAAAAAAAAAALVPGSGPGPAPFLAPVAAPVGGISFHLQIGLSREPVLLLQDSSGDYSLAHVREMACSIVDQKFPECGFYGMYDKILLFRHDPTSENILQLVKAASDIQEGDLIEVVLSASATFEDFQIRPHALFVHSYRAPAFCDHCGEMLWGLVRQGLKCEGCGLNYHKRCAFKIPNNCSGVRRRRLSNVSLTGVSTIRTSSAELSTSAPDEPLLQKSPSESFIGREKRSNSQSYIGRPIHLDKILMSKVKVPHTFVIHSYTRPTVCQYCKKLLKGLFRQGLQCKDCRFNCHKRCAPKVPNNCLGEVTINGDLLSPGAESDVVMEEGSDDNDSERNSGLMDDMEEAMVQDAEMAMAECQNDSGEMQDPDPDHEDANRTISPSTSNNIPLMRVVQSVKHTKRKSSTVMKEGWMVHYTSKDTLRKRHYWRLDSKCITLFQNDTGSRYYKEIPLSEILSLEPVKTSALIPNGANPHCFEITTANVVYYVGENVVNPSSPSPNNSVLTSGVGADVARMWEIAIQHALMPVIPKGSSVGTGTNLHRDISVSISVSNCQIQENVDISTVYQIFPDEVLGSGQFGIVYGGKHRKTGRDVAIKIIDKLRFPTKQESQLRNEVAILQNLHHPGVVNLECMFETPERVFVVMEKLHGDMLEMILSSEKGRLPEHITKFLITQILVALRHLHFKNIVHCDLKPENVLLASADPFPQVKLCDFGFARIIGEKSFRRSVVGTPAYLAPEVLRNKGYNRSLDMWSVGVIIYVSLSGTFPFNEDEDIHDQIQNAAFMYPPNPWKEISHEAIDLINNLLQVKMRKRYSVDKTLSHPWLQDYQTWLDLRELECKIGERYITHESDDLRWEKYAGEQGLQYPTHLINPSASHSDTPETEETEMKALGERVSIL
Insulin prom up: insulin promoter activators in MIN6 cells, imaging, high-content screening, mouse beta cells; MIN6 insulin promoter-GFP reporter; stronger effect = higher value; z-score at 5 µM; 190,000 tested, 0.3% active; AID 1625, 2009;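 active = z-score above 3 at 5 µM with at least 500 cells counted in the well; inconclusive = wells under 500 cells, flagged as cytotoxic or low count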
* marks the source's active call; other numbers are inactive results; i = inactive; ? = inconclusive; nt = no result shown; + = active, no number.

SMILES | RBBP9 inhibitor | Arbovirus inh | Insulin prom inh | Autophagy HCS | PKD1 inh | Insulin prom up
COCCNCCCOc1ccc(Br)cc1Cl | -4 | -31 | -8 | i | -7 | -0.1
COc1ccc(NC(=O)/C(C#N)=C\c2ccc(N3CCOCC3)o2)cc1 | -1 | -2 | nt | i | -14 | nt
NC(=O)CSc1nnc2ccc(-c3ccco3)nn12 | -10 | 5 | 68* | i | 4 | 0.12
Cn1cc(SCC(=O)NCC2CCCO2)c2ccccc21 (stereo not given) | nt | -6 | nt | i | -9 | 1.2
Cc1ccc(-c2csc(C(C#N)=C3CCCC3)n2)cc1 | -2 | 0 | 75* | i | -7 | 1.2
Cc1ccc(C(=O)CC2(O)C(=O)N(C)c3ccccc32)o1 (stereo not given) | -2 | -2 | nt | + | -4 | 1.9
Cc1ccc(N(C(=O)CNC(=O)c2ccco2)C(C(=O)NC2CCCC2)c2cccnc2)cc1C (stereo not given) | -4 | -2 | nt | i | -12 | -0.24
N#C/C(=C/c1ccc(N2CCCCCC2)o1)c1ccc(F)cc1 | -4 | -25 | -45 | + | -5 | nt
CCc1ccc(S(=O)(=O)c2ccc(-n3nc(C)cc3N)cc2)cc1 | -5 | 33* | 39 | i | -1 | 0.03
COc1cc(NC(=S)NCCN2CCOCC2)cc(OC)c1 | 3 | 2 | 64* | + | 6 | -0.67
O=C(NCCN1CCCC1)C1(S(=O)(=O)c2ccc(Cl)cc2)CC1 | -7 | 12 | -31 | i | -19 | 3.1*
Cc1cc(C)cc(-n2nc(C)cc2N)c1 | -3 | -14 | 72* | i | 2 | nt
O=C(N/N=C\c1ccc2c(c1)OCO2)c1ccc(Cn2cc(Br)c([N+](=O)[O-])n2)o1 | 7 | -30 | 67 | i | -2 | nt
Cc1nc2ccc(NC(=O)N3CCSCC3)cc2nc1C | 6 | -7 | 77* | i | 4 | -0.48
Cc1ccc(-c2nc(CS(=O)(=O)CC(=O)N3CC(C)CC(C)C3)c(C)o2)cc1 (stereo not given) | -9 | 12 | nt | i | -6 | -0.43
CCn1cc(C(=O)N2CCN(c3cccc(C)c3C)CC2)c(=O)c2ccc(C)nc21 | -2 | nt | nt | nt | nt | 0.02
NNc1nc2c(-c3ccc(F)cc3)nnn2c2ccccc12 | -4 | 3 | nt | i | 2 | 1.8
CCOC(=O)N1CCN(C(=S)NC)CC1 | 1 | 3 | 72* | i | -4 | -0.1
O=C(c1cncc(Br)c1)N1CCc2ccccc2C1 | 4 | 8 | 86* | i | -3 | 0.84
N#C/C(=C/c1ccc(N2CCOCC2)o1)c1ccc(Br)cc1 | -10 | -21 | -54 | + | -15 | nt
Cn1cccc1/C=C1\Cc2ccccc2C1=O | -1 | -6 | 7 | i | 2 | -0.37
O=C1C2C3CCC(C3)C2C(=O)N1Cc1ccco1 (stereo not given) | 4 | 3 | -12 | i | -2 | 0.4
O=C(O)c1ccc2[nH]c3c(c2c1)CSCC3 | -12 | 31* | 0 | i | 2 | 0.08
c1ccc(CSc2nnc(-c3ccco3)n2Cc2ccco2)cc1 | -10 | 3 | 23 | i | 7 | -0.17
CCCCN1/C(=C/c2ccc3ccccc3[n+]2CC)Sc2ccccc21 | -3 | -37 | nt | + | 4 | ?
SMILES | RBBP9 inhibitor | Arbovirus inh | Insulin prom inh | Autophagy HCS | PKD1 inh | Insulin prom up
CCCCOC(=O)Nc1cc(C(=O)OC)ccc1C(=O)OC | 3 | 3 | 65* | i | -5 | 1.4
CCOC(=O)N1CCN(c2c(F)cc3[nH]c(=S)[nH]c3c2Br)CC1 | -3 | -13 | -15 | + | -1 | 0.6
CCOC(=O)/C(C#N)=C/c1cc2ccccc2nc1Cl | -7 | -3 | -7 | i | -3 | nt
CCOC(=O)c1c2ccc(OCC(=O)NN)cc2n2ccccc12 | -1 | -19 | 18 | i | -3 | 2.6
CCCNC(=O)Nc1cc(C)on1 | -6 | 3 | nt | i | -9 | 0.08
Cc1ccc(CN=Cc2[nH]c3ccc(Br)c(Cl)c3c2O)cc1 | 4 | -7 | nt | + | -9 | nt
COc1ccc(-n2c(Cc3ccccc3)nnc2SCc2ccc([N+](=O)[O-])cc2)cc1 | -1 | -7 | 0 | i | -4 | -1.9
CC1CCCN(C(=O)CSc2nc3ncccc3[nH]2)C1 (stereo not given) | -1 | -1 | nt | + | 0 | 1
COc1ccc(NC(=O)c2nc3nc(C)cc(C(F)F)n3n2)cc1OC | -8 | 5 | 71* | i | 13 | 0.64
Clc1ccc2nc(N3CCCCC3)[nH]c2c1 | 2 | -2 | 87* | i | -12 | nt
O=C(NC1CCN(C(=O)N2c3ccccc3Sc3ccccc32)CC1)c1ccco1 | -2 | -7 | -18 | + | 12 | -0.47
CC(C)Cn1c(N)c(C(=O)CSc2nc3ccccc3n2C)c(=O)n(C)c1=O | 2 | -10 | 14 | i | -2 | -0.08
O=C(CO/N=C/c1ccccc1Cl)N1CCCc2ccccc21 | -9 | 8 | nt | i | -4 | 0.09
O=[N+]([O-])c1ccc(Oc2cccc(Br)c2)c2ccncc12 | 4 | 10 | 18 | + | -2 | 0.05
N#CCC(=O)Nc1ccc(C(=O)OCC(=O)N(Cc2ccccc2)C2CCS(=O)(=O)C2)cc1 (stereo not given) | -11 | 3 | -82 | i | 2 | -0.03
O=C(CSc1nc(-c2ccc(F)cc2)nc2ccc(F)cc12)Nc1cccc(C(=O)O)c1 | -12 | 5 | nt | i | 0 | -1.1
CC(CCc1ccccc1)NC(=O)c1cc2sccc2n1C (stereo not given) | 3 | 42* | nt | i | -22 | -0.19
O=C1CSCN1c1cc(Cl)ccc1Cl | 0 | -1 | 9 | i | 75* | 0.74
CC(=O)NS(=O)(=O)c1ccc(NC(=O)CN2C(=O)C3C4C=CC(C4)C3C2=O)cc1 (stereo not given) | -13 | -2 | 18 | i | -7 | 0.88
COc1ccc(CCNC(=O)CN2C(=O)c3ccccc3C2=O)cc1 | -4 | 0 | 25 | i | 2 | -0.52
COc1ccccc1N1CCN(C(=O)COc2cc(C)ccc2C)CC1 | 9 | 9 | -11 | i | -7 | -0.22
CC(C)c1cc(C(F)(F)F)n2nc(C(=O)Nc3ccc4c(c3)OCO4)cc2n1 | -8 | 31* | 3 | i | 8 | 0.15
O=C(CCN1C(=O)c2ccccc2S1(=O)=O)Nc1ccccc1 | -4 | 4 | nt | i | -10 | 0.09
Cc1cc(SCCOc2ccccc2)nc(N)n1 | -2 | 4 | 49 | i | -6 | 3.1*
CS(=O)(=O)n1nc(-c2ccccc2)nc1N | -9 | 5 | nt | i | -8 | nt
Cc1ccc2nc3sc(-c4nnc(-c5ccccc5[N+](=O)[O-])o4)c(N)c3cc2c1 | 0 | 1 | -42 | + | -7 | 0.34

Assay outcomes deposited in PubChem by several laboratories.
